Test results from ChEMBL document CHEMBL1151755, “Crystal structure of the peroxisome proliferator-activated receptor gamma (PPARgamma) ligand binding domain complexed with a novel partial agonist: a new region of the hydrophobic pocket could be exploited for drug design” (J Med Chem, 2008).
Active and inactive are the calls of the source. No cut-off for these calls is given here.

Assays:
Type in all cases: cell-based
Details in all cases: HepG2
[1] = target: T1, Peroxisome proliferator-activated receptor delta (Homo sapiens) (UniProt Q03181); experiment: Increase in transcriptional activity of human PPARbeta/delta ligand binding domain expressed in human Hep G2 cells co-transfected with Gal4-DBD by luciferase reporter gene assay
T1 sequence (whole entry): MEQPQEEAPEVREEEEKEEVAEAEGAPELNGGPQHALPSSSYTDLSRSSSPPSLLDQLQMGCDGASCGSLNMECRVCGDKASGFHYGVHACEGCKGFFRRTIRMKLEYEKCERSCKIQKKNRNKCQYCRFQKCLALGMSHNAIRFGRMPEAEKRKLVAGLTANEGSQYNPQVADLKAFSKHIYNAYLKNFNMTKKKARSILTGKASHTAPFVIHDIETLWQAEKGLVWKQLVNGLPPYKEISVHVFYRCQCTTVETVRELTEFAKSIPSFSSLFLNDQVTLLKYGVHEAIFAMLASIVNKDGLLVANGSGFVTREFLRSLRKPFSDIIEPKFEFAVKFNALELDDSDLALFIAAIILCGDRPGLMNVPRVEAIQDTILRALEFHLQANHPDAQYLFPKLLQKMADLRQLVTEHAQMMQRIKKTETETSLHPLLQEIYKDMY
Procedure, shortened: (§1)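 HepG2 cells transfected for 4 h by calcium phosphate coprecipitation with 100 ng pGal4UAS-luciferase, 50 ng Gal4-LBD receptor vector and 300 ng CMV-β-galactosidase plasmid for normalization. Cells were washed in PBS, then refed with serum-free DMEM/F-12 containing penicillin/streptomycin and compound or 0.1% ethanol vehicle for 20 h. Luciferase read-out was normalized to β-galactosidase. Experiments were repeated at least three times.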

[2] = target: T2, Bile acid receptor (Homo sapiens) (UniProt Q96RI1); experiment: Increase in transcriptional activity of FXR ligand binding domain expressed in human Hep G2 cells co-transfected with Gal4-DBD by luciferase reporter gene assay; procedure, shortened: as §1
T2 sequence (whole entry): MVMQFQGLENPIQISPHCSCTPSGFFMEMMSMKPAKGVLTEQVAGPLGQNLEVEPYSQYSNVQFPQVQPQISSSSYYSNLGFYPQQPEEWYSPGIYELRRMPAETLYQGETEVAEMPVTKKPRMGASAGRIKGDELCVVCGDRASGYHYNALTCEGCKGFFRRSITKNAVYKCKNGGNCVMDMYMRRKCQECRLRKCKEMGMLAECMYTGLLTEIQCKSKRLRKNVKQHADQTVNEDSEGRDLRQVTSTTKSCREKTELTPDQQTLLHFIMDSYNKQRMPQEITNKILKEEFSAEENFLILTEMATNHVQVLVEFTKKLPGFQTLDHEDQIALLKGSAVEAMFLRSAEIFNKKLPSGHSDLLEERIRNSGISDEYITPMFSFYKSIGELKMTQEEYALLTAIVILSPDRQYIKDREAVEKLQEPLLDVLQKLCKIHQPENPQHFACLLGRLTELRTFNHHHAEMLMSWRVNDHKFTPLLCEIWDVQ

[3] = target: T3, Hepatocyte nuclear factor 4-alpha (Homo sapiens) (UniProt P41235); experiment: Increase in transcriptional activity of HNF-4alpha ligand binding domain expressed in human Hep G2 cells co-transfected with Gal4-DBD by luciferase reporter gene assay; procedure, shortened: as §1
T3 sequence (whole entry): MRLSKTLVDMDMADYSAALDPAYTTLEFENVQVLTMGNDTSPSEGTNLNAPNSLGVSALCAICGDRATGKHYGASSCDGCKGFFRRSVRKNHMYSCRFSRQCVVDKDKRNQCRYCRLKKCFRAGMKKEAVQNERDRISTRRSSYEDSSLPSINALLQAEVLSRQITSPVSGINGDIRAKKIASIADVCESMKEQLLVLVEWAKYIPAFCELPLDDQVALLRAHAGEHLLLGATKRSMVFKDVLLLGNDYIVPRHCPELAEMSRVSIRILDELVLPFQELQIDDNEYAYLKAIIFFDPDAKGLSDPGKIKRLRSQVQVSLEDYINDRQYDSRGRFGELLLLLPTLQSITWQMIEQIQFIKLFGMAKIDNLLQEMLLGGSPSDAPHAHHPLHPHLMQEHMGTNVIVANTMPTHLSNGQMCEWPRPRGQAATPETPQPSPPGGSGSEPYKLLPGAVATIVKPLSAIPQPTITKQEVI

[4] = target: T4, Peroxisome proliferator-activated receptor alpha (Homo sapiens) (UniProt Q07869); experiment: Agonist activity at human PPARalpha ligand binding domain expressed in human Hep G2 cells co-transfected with Gal4-DBD by luciferase reporter gene assay relative to Wy 14,643
T4 sequence (whole entry): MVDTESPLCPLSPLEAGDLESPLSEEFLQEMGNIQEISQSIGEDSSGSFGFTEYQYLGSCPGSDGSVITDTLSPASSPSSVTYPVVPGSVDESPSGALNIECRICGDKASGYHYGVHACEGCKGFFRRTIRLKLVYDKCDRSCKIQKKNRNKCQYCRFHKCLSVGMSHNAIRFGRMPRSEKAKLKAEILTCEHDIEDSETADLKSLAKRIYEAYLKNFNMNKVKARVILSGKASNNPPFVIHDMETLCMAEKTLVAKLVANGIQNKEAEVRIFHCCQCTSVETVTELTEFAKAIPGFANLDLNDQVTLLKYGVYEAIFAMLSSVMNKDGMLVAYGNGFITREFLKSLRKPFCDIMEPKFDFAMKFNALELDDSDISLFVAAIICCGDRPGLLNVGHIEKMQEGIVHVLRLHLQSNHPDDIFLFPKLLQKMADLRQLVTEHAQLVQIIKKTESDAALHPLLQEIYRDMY
Procedure, shortened: (§2)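 HepG2 cells received the Gal4-receptor LBD construct (50 ng), pGal4UAS-luciferase (100 ng) and pCMVβ (300 ng) by calcium phosphate coprecipitation for 4 h. They were then treated in serum-free DMEM/F-12 with ligand or 0.1% ethanol for 20 h. Luciferase was normalized to β-galactosidase, and efficacy was expressed as percent of the Wy 14,643 maximum (100%). Values are mean ± SEM of 3–5 experiments in triplicate.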

[5] = target: T5, Peroxisome proliferator-activated receptor alpha (Mus musculus) (UniProt P23204); experiment: Agonist activity at mouse PPARalpha ligand binding domain expressed in human Hep G2 cells co-transfected with Gal4-DBD by luciferase reporter gene assay relative to Wy 14,643; procedure, shortened: as §2
T5 sequence (whole entry): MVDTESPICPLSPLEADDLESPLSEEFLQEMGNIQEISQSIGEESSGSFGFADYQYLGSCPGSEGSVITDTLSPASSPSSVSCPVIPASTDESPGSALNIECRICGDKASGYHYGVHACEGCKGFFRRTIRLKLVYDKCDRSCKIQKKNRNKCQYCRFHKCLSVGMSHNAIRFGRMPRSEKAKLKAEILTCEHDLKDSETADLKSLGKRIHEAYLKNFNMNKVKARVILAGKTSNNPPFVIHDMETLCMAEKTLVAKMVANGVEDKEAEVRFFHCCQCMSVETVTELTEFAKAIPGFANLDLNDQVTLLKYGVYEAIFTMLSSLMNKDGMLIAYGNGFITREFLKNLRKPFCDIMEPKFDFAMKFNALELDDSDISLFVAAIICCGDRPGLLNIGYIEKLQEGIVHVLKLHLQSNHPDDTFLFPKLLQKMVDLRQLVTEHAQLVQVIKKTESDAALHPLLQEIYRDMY

SMILES	Activity [1]	Activity [2]	Activity [3]	Efficacy [4] [%]	Efficacy [5] [%]	Activity [4]	Activity [5]
O=C(O)[C@H](Cc1ccccc1)Oc1ccc(-c2ccccc2)cc1	inactive	inactive	inactive	100	120		
O=C(O)[C@@H](Cc1ccccc1)Oc1ccc(-c2ccccc2)cc1	inactive	inactive	inactive			inactive	inactive
